In assay [1] the test system is HT-29. The assay is described as follows: Cytotoxicity against human HT-29 cells after 72 hrs by MTT assay. It counts as functional, cell-based. The settings on record: HT-29, 72 h. An outline of the steps: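 HT-29 cells, grown in DMEM with 2 mM L-glutamine, 10% heat-inactivated FBS and 1% penicillin/streptomycin at 37 °C, seeded at 1 × 10⁵ cells/ml and exposed 72 h to a range of compound concentrations in DMSO. Cells were then given MTT 3 h, formazan dissolved in SDS/formamide lysis buffer pH 4.7, and absorbance read at 620 nm. Values are % of untreated control; IC50 is from ≥3 experiments.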

The subject of assay [2] is HT-29. The assay is described as follows: Blockade of cell cycle progression in human HT-29 cells. It counts as functional, cell-based.
Assay [3] deals with DNA topoisomerase 2-alpha (Homo sapiens) (UniProt P11388). The assay is described as follows: Inhibition of human recombinant topoisomerase 2alpha-mediated pBR322 DNA cleavage after 30 mins.
Assay [4] relates to HT-29. The assay is described as follows: Induction of apoptosis in human HT-29 cells assessed as hypodiploid DNA content at 0.1 uM after 48 hrs using propidium iodide staining by flow cytometry. It counts as functional. An outline of the steps: (§1)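 Cultured HT-29 cells were plated at 5 × 10⁵ per 6-cm dish the day before treatment, then exposed 48 h to 0.1–5 μM. Cells were washed in PBS and taken up in 0.1% sodium citrate, 0.1% Triton X-100 and 50 μg/ml PI for 30 min at 4 °C in the dark. Nuclei were run by flow cytometry with debris gated out by forward scatter, and % hypodiploid nuclei counted. Three experiments in triplicate.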

The subject of assay [5] is HT-29. The assay is described as follows: Induction of apoptosis in human HT-29 cells after 48 hrs assessed as hypodiploid DNA content using propidium iodide staining by flow cytometry. It counts as functional, cell-based. An outline of the steps:
as §1

Assay [6] has as its system HT-29. The assay is described as follows: Induction of apoptosis in human HT-29 cells after 48 hrs using propidium iodide staining by flow cytometry in presence of Z-VAD-FMK. The assay is classed as functional, cell-based. An outline of the steps: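 HT-29 cells were pretreated with the general caspase inhibitor Z-VAD-FMK at 50 μM for 30 min before compound was added, then incubated 48 h. Nuclei were stained with PI in 0.1% citrate/0.1% Triton X-100 for 30 min at 4 °C in the dark. Hypodiploid % was scored by flow cytometry. Three experiments in triplicate; Bonferroni test.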

Assay [7] concerns the target DNA topoisomerase 2-alpha (Homo sapiens) (UniProt P11388). The assay is described as follows: Inhibition of human recombinant topoisomerase 2alpha-mediated pBR322 DNA cleavage at 10 uM after 30 mins.
Assay [8] deals with HT-29. The assay is described as follows: Induction of apoptosis in human HT-29 cells assessed as hypodiploid DNA content at 0.5 uM after 48 hrs using propidium iodide staining by flow cytometry. The assay is classed as functional, cell-based. An outline of the steps: as §1

The results in this text go back to ChEMBL document CHEMBL1139331, “Molecular modelling studies, synthesis and biological activity of a series of novel bisnaphthalimides and their development as new DNA topoisomerase II inhibitors” (Bioorg Med Chem, 2009).

SMILES strings stand for the structures. Calls of active or inactive are those of the source. The calls are words filed in the database; no cut-off is given here.

Chain of DNA topoisomerase 2-alpha (Homo sapiens) (P11388 whole entry): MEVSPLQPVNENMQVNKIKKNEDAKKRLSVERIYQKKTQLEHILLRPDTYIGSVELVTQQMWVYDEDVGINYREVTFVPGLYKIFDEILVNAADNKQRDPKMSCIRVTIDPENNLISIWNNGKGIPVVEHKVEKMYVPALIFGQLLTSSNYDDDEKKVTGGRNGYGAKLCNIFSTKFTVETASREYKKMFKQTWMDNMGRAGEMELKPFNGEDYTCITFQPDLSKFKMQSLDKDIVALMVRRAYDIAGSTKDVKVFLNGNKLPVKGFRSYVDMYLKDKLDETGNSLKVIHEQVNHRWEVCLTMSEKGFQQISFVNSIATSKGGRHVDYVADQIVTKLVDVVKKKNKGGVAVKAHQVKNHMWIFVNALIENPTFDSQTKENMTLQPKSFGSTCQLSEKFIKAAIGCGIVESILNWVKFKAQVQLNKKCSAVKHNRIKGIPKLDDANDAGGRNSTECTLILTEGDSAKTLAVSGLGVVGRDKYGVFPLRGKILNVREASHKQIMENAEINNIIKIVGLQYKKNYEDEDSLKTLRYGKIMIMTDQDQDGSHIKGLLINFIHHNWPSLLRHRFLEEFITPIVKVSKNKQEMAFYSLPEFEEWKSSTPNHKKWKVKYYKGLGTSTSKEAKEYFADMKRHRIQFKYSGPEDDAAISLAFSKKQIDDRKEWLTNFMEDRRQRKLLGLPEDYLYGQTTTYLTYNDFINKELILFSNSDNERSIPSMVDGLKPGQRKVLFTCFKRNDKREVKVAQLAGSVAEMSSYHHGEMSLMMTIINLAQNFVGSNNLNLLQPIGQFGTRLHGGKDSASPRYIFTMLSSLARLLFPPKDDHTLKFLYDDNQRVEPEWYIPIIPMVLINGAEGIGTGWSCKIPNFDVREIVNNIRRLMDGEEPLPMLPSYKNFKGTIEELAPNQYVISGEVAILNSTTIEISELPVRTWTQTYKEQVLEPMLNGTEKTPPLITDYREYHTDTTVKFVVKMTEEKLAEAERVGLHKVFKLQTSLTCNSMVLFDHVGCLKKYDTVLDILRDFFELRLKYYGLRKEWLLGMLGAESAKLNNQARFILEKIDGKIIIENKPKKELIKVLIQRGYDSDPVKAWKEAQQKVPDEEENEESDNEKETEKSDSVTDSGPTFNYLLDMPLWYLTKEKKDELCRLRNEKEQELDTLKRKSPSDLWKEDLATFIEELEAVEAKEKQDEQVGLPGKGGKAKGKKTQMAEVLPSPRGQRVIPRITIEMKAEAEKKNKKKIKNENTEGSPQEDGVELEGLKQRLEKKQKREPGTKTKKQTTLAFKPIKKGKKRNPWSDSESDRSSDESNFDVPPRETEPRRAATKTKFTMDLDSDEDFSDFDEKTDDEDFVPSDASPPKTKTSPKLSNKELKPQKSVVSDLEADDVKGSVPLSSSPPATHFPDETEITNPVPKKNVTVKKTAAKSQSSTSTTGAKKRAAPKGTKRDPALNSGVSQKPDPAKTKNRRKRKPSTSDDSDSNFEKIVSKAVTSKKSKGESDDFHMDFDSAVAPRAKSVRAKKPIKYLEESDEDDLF

With `O=C1c2cccc3cc([N+](=O)[O-])cc(c23)C(=O)N1CCN1CCN(CCN2C(=O)c3cccc4cc([N+](=O)[O-])cc(c34)C2=O)CC1`, the IC50 (usually the point on the concentration scale where inhibition reaches its midpoint) with HT-29 [1] is 2100 nM. Besides, the result with HT-29 [2] was inactive.
Turning to `O=C1c2cccc3cccc(c23)C(=O)N1CCNCCCNCCN1C(=O)c2cccc3cccc(c23)C1=O` [ELINAFIDE], the IC50 in the assay on HT-29 [1] amounted to 38 nM.
`O=C1c2cccc3cc([N+](=O)[O-])cc(c23)C(=O)N1CCNCCNCCN1C(=O)c2cccc3cc([N+](=O)[O-])cc(c23)C1=O`: the half-maximal inhibitory concentration (IC50) with HT-29 [1] was determined as 200 nM. Further, the result (in assay [3]; in the assay with HT-29 [2]) was inactive.
On to `O=C1c2cccc3cc([N+](=O)[O-])cc(c23)C(=O)N1CCCNCCNCCCN1C(=O)c2cccc3cc([N+](=O)[O-])cc(c23)C1=O`, for which the midpoint of inhibition in the assay on HT-29 [1], the IC50, lay at 501 nM. Further, the Activity is 40% in the assay on HT-29 [4] and “Dose-dependent effect” with HT-29 [5]. Also, the result (with HT-29 [6]; in assay [3]; with HT-29 [2]) was inactive.
Molecule `O=C1c2cccc3cccc(c23)C(=O)N1CCCCNCCNCCCNCCNCCCCN1C(=O)c2cccc3cccc(c23)C1=O` showed a half-inhibitory concentration (IC50) in the assay on HT-29 [1] of 6100 nM.
In the case of `O=C1c2cccc3cc([N+](=O)[O-])cc(c23)C(=O)N1CCCCNCCNCCCNCCNCCCCN1C(=O)c2cccc3cc([N+](=O)[O-])cc(c23)C1=O`, in the assay on HT-29 [1], it took 160 nM to reach half-maximal inhibition (IC50). In addition, in assay [7], the result was Active.
On to `C[C@@H]1CN(CCN2C(=O)c3cccc4cc([N+](=O)[O-])cc(c34)C2=O)C[C@H](C)N1CCN1C(=O)c2cccc3cc([N+](=O)[O-])cc(c23)C1=O`, for which half-maximal inhibition with HT-29 [1] (IC50) required 6100 nM. Further, the result in the assay on HT-29 [2] was inactive.
The matching figures for `O=C1c2cccc3cc([N+](=O)[O-])cc(c23)C(=O)N1CCN1CC2CCC(C1)N2CCN1C(=O)c2cccc3cc([N+](=O)[O-])cc(c23)C1=O`: 7300 nM and “inactive”.
In the assay with HT-29 [1], `O=C1c2cccc3cc([N+](=O)[O-])cc(c23)C(=O)N1CCCNC1CC1NCCCN1C(=O)c2cccc3cc([N+](=O)[O-])cc(c23)C1=O` (stereo not given) came in with an IC50 of 3300 nM. Further, in the assay with HT-29 [8], the result was Active. For the same molecule, in the assay with HT-29 [5], the Activity result is “Dose-dependent effect”. For the same molecule, the outcome (with HT-29 [6]; in assay [3]; with HT-29 [2]) was inactive.
